Tests used:
[1] = Antiproliferative activity against mouse RN2 cells transduced with BRD9-BET assessed as inhibition of cell growth for 7 days by cell titre glo assay (reference value: 6.144 uM); conditions: RN2, 168 h
HL-60 = experiment: Antiproliferative activity against human HL-60 cells assessed as inhibition of cell growth for 7 days by cell titre glo assay; assay type: functional; conditions: HL-60, 168 h, time 7 day
How it was run: (§1)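 Human cancer cell lines in RPMI-1640 (leukemia) or DMEM (solid) with 10 % FBS, grown 7 days with rising inhibitor concentrations. Proliferation read by CellTiter-Glo, normalized to DMSO control.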

Jurkat = experiment: Antiproliferative activity against human Jurkat cells assessed as inhibition of cell growth for 7 days by cell titre glo assay; assay type: functional; conditions: 168 h, time 7 day
How it was run: as §1

[2] = Antiproliferative activity against mouse RN2 cells transduced with BRD9 assessed as inhibition of cell growth for 7 days by cell titre glo assay (reference value: 6.144 uM); conditions: RN2, 168 h
[3] = target: T1, ATPase family AAA domain-containing protein 2B (Homo sapiens, UniProt Q9ULI0); experiment: Binding affinity to KIAA1240 (unknown origin) assessed as dissociation constant by bromoKdselect analysis
T1 sequence (Q9ULI0 whole entry): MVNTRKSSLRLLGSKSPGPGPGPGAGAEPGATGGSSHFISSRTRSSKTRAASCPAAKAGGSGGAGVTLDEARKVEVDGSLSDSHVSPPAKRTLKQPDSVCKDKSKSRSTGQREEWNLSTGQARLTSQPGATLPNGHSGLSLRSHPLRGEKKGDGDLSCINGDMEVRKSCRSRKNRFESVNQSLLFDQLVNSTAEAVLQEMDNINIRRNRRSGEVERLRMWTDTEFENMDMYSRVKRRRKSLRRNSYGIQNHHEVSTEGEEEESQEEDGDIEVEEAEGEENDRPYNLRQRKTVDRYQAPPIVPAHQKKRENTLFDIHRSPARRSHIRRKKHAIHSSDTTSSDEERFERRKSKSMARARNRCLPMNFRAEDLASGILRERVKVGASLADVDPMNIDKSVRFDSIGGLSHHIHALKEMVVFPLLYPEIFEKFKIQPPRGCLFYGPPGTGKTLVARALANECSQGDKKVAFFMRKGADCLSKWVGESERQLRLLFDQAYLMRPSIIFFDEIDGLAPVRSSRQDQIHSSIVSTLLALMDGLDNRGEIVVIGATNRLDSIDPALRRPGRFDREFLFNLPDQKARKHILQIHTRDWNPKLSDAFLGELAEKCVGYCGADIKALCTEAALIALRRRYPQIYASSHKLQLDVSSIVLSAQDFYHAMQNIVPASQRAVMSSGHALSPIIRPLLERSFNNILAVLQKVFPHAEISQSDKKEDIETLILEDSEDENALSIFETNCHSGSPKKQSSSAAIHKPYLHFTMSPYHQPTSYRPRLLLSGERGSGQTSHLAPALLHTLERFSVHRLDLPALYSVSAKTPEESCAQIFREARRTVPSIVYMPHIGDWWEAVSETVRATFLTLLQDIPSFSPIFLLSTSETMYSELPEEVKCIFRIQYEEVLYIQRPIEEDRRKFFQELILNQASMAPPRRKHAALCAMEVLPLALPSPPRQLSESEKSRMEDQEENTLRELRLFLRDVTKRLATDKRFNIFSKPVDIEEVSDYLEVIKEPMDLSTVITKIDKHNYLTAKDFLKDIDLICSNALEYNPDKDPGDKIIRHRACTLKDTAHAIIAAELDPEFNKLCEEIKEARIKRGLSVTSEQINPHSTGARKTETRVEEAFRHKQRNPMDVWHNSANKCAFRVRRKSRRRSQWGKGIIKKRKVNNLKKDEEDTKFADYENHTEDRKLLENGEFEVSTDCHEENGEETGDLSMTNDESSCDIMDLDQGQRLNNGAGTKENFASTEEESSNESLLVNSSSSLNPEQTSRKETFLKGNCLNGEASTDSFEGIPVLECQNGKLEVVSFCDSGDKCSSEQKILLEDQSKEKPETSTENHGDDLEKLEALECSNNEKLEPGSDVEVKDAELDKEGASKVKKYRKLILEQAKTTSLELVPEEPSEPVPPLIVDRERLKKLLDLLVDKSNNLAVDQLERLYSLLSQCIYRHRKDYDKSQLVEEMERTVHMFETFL

[4] = Antiproliferative activity against mouse RN2 cells assessed as inhibition of cell growth for 7 days by cell titre glo assay; conditions: RN2, 168 h
[5] = Antiproliferative activity against mouse RN2 cells transduced with BRD9-BET assessed as inhibition of cell growth for 7 days by cell titre glo assay (reference value: 610 nM); conditions: RN2, 168 h
[6] = Antiproliferative activity against mouse RN2 cells transduced with BRD9 assessed as inhibition of cell growth for 7 days by cell titre glo assay (reference value: 323 nM); conditions: RN2, 168 h
[7] = Antiproliferative activity against mouse RN2 cells transduced with BRD9-BET assessed as inhibition of cell growth for 7 days by cell titre glo assay (reference value: 323 nM); conditions: RN2, 168 h
[8] = Antiproliferative activity against mouse RN2 cells transduced with BRD9 assessed as inhibition of cell growth for 7 days by cell titre glo assay (reference value: 0.757 uM); conditions: RN2, 168 h
[9] = Antiproliferative activity against mouse RN2 cells transduced with BRD9-BET assessed as inhibition of cell growth for 7 days by cell titre glo assay (reference value: 0.757 uM); conditions: RN2, 168 h
[10] = Antiproliferative activity against mouse RN2 cells transduced with EZH2 harboring SET domain of EZH1 assessed as inhibition of cell growth for 7 days by cell titre glo assay (reference value: 5.1 uM); conditions: RN2, 168 h
[11] = Antiproliferative activity against mouse RN2 cells transduced with wild type EZH2 assessed as inhibition of cell growth for 7 days by cell titre glo assay (reference value: 5.1 uM); conditions: RN2, 168 h
[12] = Antiproliferative activity against mouse RN2 cells transduced with BRD9-BET assessed as inhibition of cell growth for 7 days by cell titre glo assay (reference value: 1709 nM); conditions: RN2, 168 h
[13] = Antiproliferative activity against mouse RN2 cells transduced with BRD9 assessed as inhibition of cell growth for 7 days by cell titre glo assay (reference value: 1709 nM); conditions: RN2, 168 h

For Cc1cc(=O)n(C)c2cc(N3C(=O)CC[C@H](NS(=O)(=O)CC(C)C)[C@H]3c3ccc(Cl)cc3)ccc12, the GI50 [1] was 9.38 µM, the GI50 (HL-60) was 5030 nM and the GI50 (Jurkat) was 10.5 µM. For the same compound, the GI50 [2] was 6.87 µM.
COc1cc(-c2cn(C)c(=O)c3cnccc23)cc(OC)c1CN(C)C showed a Kd [3] of 1000 nM, a GI50 [4] of 476 nM and a GI50 [5] greater than 10 µM.
In the case of COc1cc(-c2cn(C)c(=O)c3ccccc23)cc(OC)c1CN(C)C, the GI50 [6] is reported as 160 nM and the GI50 [7] is reported as 4.48 µM.
In the case of CCn1cc(-c2cccc(C(F)(F)F)c2)c2sc(C(=N)NC3CCS(=O)(=O)CC3)cc2c1=O, the GI50 [8] is reported as 1250 nM, the GI50 [9] is reported as 2690 nM and the GI50 (HL-60) is reported as 433 nM. It also gave a GI50 (Jurkat) of 3.64 µM.
CC[C@H](C)n1cc(C)c2c(C(=O)NCc3c(C)cc(C)[nH]c3=O)cc(-c3ccc(N4CCNCC4)nc3)cc21 [GSK2816126] gave a GI50 [10] greater than 10 µM and a GI50 [11] of 6.2 µM.
Work on COc1cc(-c2cc(C)c(=O)n(C)c2C)cc(OC)c1CN(C)C yielded a GI50 [12] greater than 10 µM and a GI50 [13] of 1030 nM.

Reference: ChEMBL document CHEMBL5712890, “Sensitivity and engineered resistance of myeloid leukemia cells to BRD9 inhibition” (Nat Chem Biol, 2016)
